According to ChEMBL document CHEMBL3108685, “Exploring the chemical space of G-quadruplex binders: discovery of a novel chemotype targeting the human telomeric sequence” (J Med Chem, 2013):
The source made the active and inactive calls. The rule behind the calls is not given here.

Columns and labels:
[1] = organism: Homo sapiens; assay: Binding affinity to human kit2 G-quadruplex DNA assessed as change in melting temperature at 10 uM by FRET assay
In short: (§1)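 FRET melting: target oligos labelled 5′-DABCYL / 3′-fluorescein, 0.25 μM, with ligand in 50 mM potassium buffer (10 mM LiOH, 50 mM KCl, pH 7.4). Samples denatured at 95 °C for 5 min, cooled slowly overnight, then ramped to 90 °C and back to 30 °C at 0.2 °C/min. Excitation 488 nm, emission 520 nm. Tm taken from first derivative; at least three repeats, errors ±0.2 °C.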

[2] = organism: Homo sapiens; assay: Displacement of thiazole orange from human Tel24 G-quadruplex DNA up to 28 uM by fluorescent intercalator displacement assay
In short: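 Tel24 unlabelled (0.6 μM) preloaded with thiazole orange (1.2 μM) in 10 mM Tris, 50 mM KCl, pH 7.4. Ligand added in increasing amounts and fluorescence emission followed. Displacement % = 100 − (F/F0 × 100), with F0 the signal before ligand, plotted against concentration. At least three repeats, each in triplicate.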

[3] = system: BJ; assay: Induction of DNA damage response in human BJ cells expressing SV40 early region protein HELT assessed as phosphorylation of gamma H2AX at 1 uM after 24 hrs by DAPI staining-based immunofluorescence analysis relative to control; format: functional
In short: (§2)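 BJ-HELT and BJ-hTERT fibroblasts grown in D-MEM with 10% FCS and 2 mM glutamine, exposed to 1 μM for 24 h. Cells fixed in 2% formaldehyde, permeabilized with 0.25% Triton X-100, stained with anti-γH2AX plus FITC secondary, and counterstained with DAPI. 200 cells scored on triplicate slides. Mean ± SD of at least three experiments.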

[4] = organism: Homo sapiens; assay: Binding affinity to human c-myc G-quadruplex DNA assessed as change in melting temperature at 10 uM by FRET assay; in short: as §1
[5] = system: BJ; assay: Induction of DNA damage response in human BJ cells expressing human TERT assessed as phosphorylation of gamma H2AX at 1 uM after 24 hrs by DAPI staining-based immunofluorescence analysis; format: cell-based; in short: as §2
[6] = organism: Homo sapiens; assay: Binding affinity to human kit1 G-quadruplex DNA assessed as change in melting temperature at 10 uM by FRET assay; in short: as §1
[7] = organism: Homo sapiens; assay: Binding affinity to human TBA G-quadruplex DNA assessed as change in melting temperature at 10 uM by FRET assay; in short: as §1
[8] = organism: Homo sapiens; assay: Binding affinity to human Tel24 G-quadruplex DNA assessed as change in melting temperature up to 20 uM by FRET assay; in short: as §1
[9] = system: U2OS; assay: Cytotoxicity against human U2OS cells assessed as inhibition of cell survival after 4 days by clonogenic assay; format: functional, cell-based
In short: (§3)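 Cells seeded at 5 × 10^2 per 60 mm dish and treated 24 h later across a dose series for 4 days, then colony formation scored. Surviving fraction = treated/control absolute survival. IC50 from dose–response. Mean ± SD of three independent experiments.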

[10] = organism: Homo sapiens; assay: Binding affinity to human Tel24 G-quadruplex DNA at 2:1 ligand/DNA ratio by NMR analysis
[11] = system: HT-29; assay: Cell cycle arrest in human HT-29 cells assessed as accumulation at subG1 phase at 2 uM by […]propidium iodide staining-based flow cytometric analysis; format: functional; details: TDE = time-dependent effect
In short: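 HT29 cells cultured with or without 2 μM and sampled on days 4, 5 and 6. Cells fixed in 70% ethanol, stained 30 min at room temperature in the dark with PI (50 μg/mL) plus RNase A, and analysed by flow cytometry (20000 events). Sub-G1 fraction taken as the apoptotic measure.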

[12] = system: BJ; assay: Induction of telomere dysfunction induced foci in human BJ cells expressing SV40 early protein HELT assessed as increase in gamma H2AX/TRF1 co-localization at 1 uM by deconvolution microscopy relative to control; format: functional
In short: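 BJ-HELT fibroblasts given 1 μM, then double immunofluorescence for γH2AX and TRF1 with DAPI, imaged by deconvolution microscopy. In a single plane, 30 γH2AX-positive cells scored; cells with at least four γH2AX/TRF1 colocalizations counted as TIF-positive. Mean TIFs per nucleus also scored. Mean ± SD, three experiments.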

[13] = system: HT-29; assay: Induction of apoptosis in human HT-29 cells assessed as early apoptotic cells at 2 uM measured on day 5 by Annexin V/propidium iodide staining-based flow cytometric analysis (reference value: 4%); format: functional
[14] = system: HT-29; assay: Cytotoxicity against human HT-29 cells assessed as inhibition of cell survival after 4 days by clonogenic assay; format: functional, cell-based; in short: as §3
[15] = organism: Homo sapiens; assay: Binding affinity to human Tel24 G-quadruplex DNA assessed as change in DNA topology by CD spectroscopic analysis
In short: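 CD spectra recorded at 25 °C, 220–320 nm, on annealed Tel24 (40 μM) with or without an excess of ligand. Buffer 10 mM Tris-HCl, 50 mM KCl, pH 7.4; 1 mm path length. Average of three scans, buffer baseline subtracted. Time constant 4 s, bandwidth 2 nm, scan rate 20 nm min−1.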

[16] = organism: Homo sapiens; assay: Binding affinity to human Tel24 G-quadruplex DNA assessed as change in melting temperature at 10 uM by FRET assay; in short: as §1
[17] = system: BJ; assay: Cytotoxicity against human BJ cells expressing human TERT assessed as cell viability up to 3 uM after 4 days by MTT assay; format: cell-based; details: 96 h
In short: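 BJ-hTERT cells seeded at 3 × 10^3 per well and treated 24 h later with 0, 1, 2 or 3 μM for 4 days. MTT (5 mg/mL stock in PBS) added, followed by 4 h at 37 °C. Formazan dissolved in isopropanol and OD read at 540 nm. Mean ± SD of three experiments.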

[18] = system: HT-29; assay: Induction of apoptosis in human HT-29 cells assessed as late apoptotic cells at 2 uM measured on day 5 by Annexin V/propidium iodide staining-based flow cytometric analysis (reference value: 10%); format: functional
[19] = system: HeLa; assay: Cytotoxicity against human HeLa cells assessed as inhibition of cell survival after 4 days by clonogenic assay; format: functional, cell-based; in short: as §3

SMILES | Activity [1] | Activity [2] | Activity [3] | Activity [4] | Activity [5] | Activity [6] | Activity [7] | Activity [8] | other results
COc1ccc(NC(=O)c2ccc(CN3CCC(Cc4ccccc4)CC3)cc2)cc1OC | inactive | inactive | Active | inactive | Non-toxic | inactive | inactive | inactive | 
Clc1ccc2[nH]c(-c3ccc(OCCCN4CCN(c5ccccc5)CC4)cc3)nc2c1 | inactive | inactive | Active | inactive | Non-toxic | inactive | inactive | inactive | 
Cn1c(=O)c2cc(C(=O)NCCN3CCC(Cc4ccccc4)CC3)sc2c2ccccc21 |  | Active | 60% |  | Non-toxic |  |  |  | Activity [9]: Dose-dependent effect; IC50 ([9]; 96 h): 1 µM; Activity [10]: Active; Activity [11]: tde; Activity [12]: <=50%; Activity [13]: 37%; Activity [14]: Dose-dependent effect; IC50 ([14]; HT-29, 96 h): 1 µM; Activity [15]: Active; Activity [16]: Active; Activity [17]: Non-toxic; Activity [18]: 30%; ΔTm [8]: 11 °C; Activity [19]: Dose-dependent effect; IC50 ([19]; 96 h): 1 µM
Cc1cc(NC(=O)c2cc(-c3ccccc3O)no2)nn1CC(=O)N1CCOCC1 | inactive |  |  | inactive |  | inactive | inactive |  | 
